Variants at the floor of the assay were thinned out.
B1: tRNA (parent)
chain: GUUCCGUUGGCGUAAUGGUAACGCGUCUCCCUCCUAAGGAGAAGACUGCGGGUUCGAGUCCCGUACGGAACG

Variants of: B1
Assay: yeast fitness relative to wild type (ratio to wild type); higher = fitter; tRNA-Arg(CCU), competitive growth, 37 C, YPD
Summary of the method: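 Variants of the tRNA-Arg(CCU) gene, chemically synthesised with a 3% per-site mutation rate at 69 sites, were placed at the native genomic locus in Saccharomyces cerevisiae. The pooled strains were competed in YPD at 37°C for 24 hours in six parallel replicates. Gene amplicons from the start population and from each end population were read by 100-nucleotide paired-end sequencing. Darwinian fitness relative to wild type came from changes in genotype frequencies; genotypes needed ≥ 100 starting reads, and estimates < 0.5 were set to 0.5.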

Variant	yeast fitness
GUUCCGUUGGCGUAAUGGUAACGUGUGUCCCUCCUAAGGAGAAGACCGCGGGUUCCAGUCCCGCACGCAACG [C24U C27G U47C G56C U64C G68C]	≤ 0.5
GUUCCGUUGGCGUAAUGGUAACGUGUCUCCCUCCUAGGGAGAAGACUGCGGGUUCGAGUCCCGUACGGAACG [C24U A37G]	0.708
GUUCCGUUGGCGUAAUGGUAACGUGUCUCCCUCCUAUGGUGAAGACUGCGGGUUCGAGUCCCGUACGGAACG [C24U A37U A40U]	0.568
GUUCCGUUGGCGUAAUGGUAACGUGUGUCCCUCCUAAGGAGAAGACUGCGGGUUCGAGUCGCGUACGGAACG [C24U C27G C61G]	≤ 0.5
GUUCCGUUGGCGUAAUGGUAACGUGUCUCACUCCUAGGGAGAAGACUGCGGGUUCGAGUCCCGAAUGGAGCG [C24U C30A A37G U64A C66U A70G]	≤ 0.5
GUUCCGUUGGCGUAAUGGUAACGUGUCUCCCUCCUAAGGAGAGGACUGCGGGUUCGAGUACCGUACGGAACG [C24U A43G C60A]	≤ 0.5
GUUCCGUUGGCGUAAUGGUAACGUGUCUCCCUCCUAAGGAGUAGACUGCGCGUUCGAGUCCCGUACGGAACG [C24U A42U G51C]	≤ 0.5
GUUCCGUUGGCGUAAUGGUAACGUGUCUACCACCUAAGGAGAAGAGUGCGGGUUCGAGUCCCGUACGGACCG [C24U C29A U32A C46G A70C]	≤ 0.5
GUUCCGUUGGCGUAAUGGUAACGUGUCUCCCUCCUAAGGGGAAGACUGCGGGUUCGAGUCCCGUACGGAACG [C24U A40G]	0.72
GUUCCGUUGGCGUAAUGGUAACGUGUCUCCCUCCUAGGGAGAAGUCUGCGGGUUCGAGUCCCGUACGGCACG [C24U A37G A45U A69C]	≤ 0.5
GUUCCGUUGGCGUAAUGGUAACGUGUCUCCGACCUAAGGAGAAGACUGCGGGUUCGAGUCCCGUACGGAACG [C24U C31G U32A]	0.504
GUUCCGUUGGCGUAAUGGUAACGUGUCUCCAUCCUAAGGAGAAGACUGCGGGUUCGAGUCCCGUACGGAACG [C24U C31A]	0.786
GUUCCGUUGGCGUAAUGGUAACGUGUCUCCCUCCUAAGGAGGAGACUGCAGGUUCGAGUCCCGUACGGAACG [C24U A42G G50A]	≤ 0.5
GUUCCGUUGGCGUAAUGGUAACGUGUCUCCCUCCUAAGGAGAAGCCUGCGGGUUCGACUCCCGUACGGAACG [C24U A45C G58C]	0.554
GUUCCGUUGGCGUAAUGGUAACGUGUCUCCCUCCUAAGGAGAAGACUGCGGGUUCGAGUCCCGUUCGGAACG [C24U A65U]	0.894
GUUCCGUUGGCGUAAUGGUAACGUGUCUCCCUCCUAAGGAGAAGACUGCGGGUUCGAGUCCCGUGCGGAACG [C24U A65G]	0.924
GUUCCGUUGGCGUAAUGGUAACGUGUCUCCUUCCUAAGGAGAAGACUGUGGGUUCGAGUCCCGUACGGACCG [C24U C31U C49U A70C]	0.643
GUUCCGUUGGCGUAAUGGUAACGUGUCUCCGUCCUAAGGAGAAGACUGCGGGUUAGUGCUCCGUACGGAACG [C24U C31G C55A A57U U59C C60U]	≤ 0.5
GUUCCGUUGGCGUAAUGGUAACGUGUCUCCCUCCUAAGGAGACGACUGCGGGUUCGAGUCCCGUACGGAUCG [C24U A43C A70U]	0.59

Variant	yeast fitness
GUUCCGUUGGCGUAAUGGUAACGUGUAUCCCUCCUAAGGAGAAGACUGCUGGUUCGAGUCCCGUACGGAACG [C24U C27A G50U]	≤ 0.5
GUUCCGUUGGCGUAAUGGUAACGUGUCUCCCUCCUAAGGAGAGGACUGCGGGUUCGAGUCCCGUACGGAACG [C24U A43G]	1.02
GUUCCGUUGGCGUAAUGGUAACGUGUCUCCCUCCUAAGGAGAAGCCUGUGGGUUCGAGUCCCGUACGGAACG [C24U A45C C49U]	0.791
GUUCCGUUGGCGUAAUGGUAACGUGUCUCCCUCCUAUGGAGAUGACUGCGGGUUCGAGUCCCGUACGGAACG [C24U A37U A43U]	0.646
GUUCCGUUGGCGUAAUGGUAACGUGUCUCCCUCCUAAGGAGAAGACUGCGGGUUCGAGUCCCGUACGGGACG [C24U A69G]	0.998
GUUCCGUUGGCGUAAUGGUAACGUGUCUCCCUCCUAAGGGGAAGACUGCGGGUUCGAGUUCCGUCCGGAACG [C24U A40G C60U A65C]	≤ 0.5
GUUCCGUUGGCGUAAUGGUAACGUGUGUCCCUCCUAACGAGAAGACUGCGGGUUCGUGUACGGUACGGAACG [C24U C27G G38C A57U C60A C62G]	≤ 0.5
GUUCCGUUGGCGUAAUGGUAACGUGUCUGCCUCCUAAGGAGAAGACUGCGGGUUCGAGUCCGGUACGGAACG [C24U C29G C62G]	≤ 0.5
GUUCCGUUGGCGUAAUGGUAACGUGUCUCCAUCCUAAGGAGAAGACUGCGGGUCCGUGUCCCGUACGGAACG [C24U C31A U54C A57U]	0.547
GUUCCGUUGGCGUAAUGGUAACGUGUCUCCCUCCUAAGGAGAAGGCUGUGGGUUCGAGUCCCGUACGGAACG [C24U A45G C49U]	0.931
GUUCCGUUGGCGUAAUGGUAACGUGUAUCGCUCCUAAGGAGAAGACUGCGGGUUCGAGUCCCGUACGGAACG [C24U C27A C30G]	≤ 0.5
GUUCCGUUGGCGUAAUGGUAACGUGUCUCCGUCCUAGGGAGAAGACUGCGGGUUCGAGUCCCGUACGGAACG [C24U C31G A37G]	0.529
GUUCCGUUGGCGUAAUGGUAACGUGUUUCCCUCCUAAGGAGAAGACUGCGGGGUCGAGUACCGUACGGAGCG [C24U C27U U53G C60A A70G]	≤ 0.5
GUUCCGUUGGCGUAAUGGUAACGUGUCUCCCUCCUAAGGAGAAGGCUGCGGGUUCGAGUCCCGUACGGAACG [C24U A45G]	1.03
GUUCCGUUGGCGUAAUGGUAACGUGUCUCCCUCCUAAGGAGGGGACUGCGGGUUCGAGUCCCGUACGGAACG [C24U A42G A43G]	0.733
GUUCCGUUGGCGUAAUGGUAACGUGUCUCUCUCCUAAGGAGAAGACUGCGGGUUCGAGUACCGUACGGAACG [C24U C30U C60A]	0.532
GUUCCGUUGGCGUAAUGGUAACGUGUCUCCCUCCUAGGAAGAAGACUCCGGGUUCGAGUCCCGUACGGAACG [C24U A37G G39A G48C]	≤ 0.5
GUUCCGUUGGCGUAAUGGUAACGUGUCUCCCUCCUAAGGAGAAGACUGCGGGUUCGGGUUCCGUACGCAACG [C24U A57G C60U G68C]	≤ 0.5
GUUCCGUUGGCGUAAUGGUAACGUGUCUCGCUCCUAAGGAGAAGCCUGCGGGUUCGAGUCCCGUACGGACCG [C24U C30G A45C A70C]	≤ 0.5
